System: MS2 coat protein
Test: apparent Kd, MS2 coat protein; higher = weaker binding; RNA-MaP array; FMN 200 µM where present
Method in brief: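 Apparent Kd: the median of filtered binding-curve fits from single clusters. Designs were transcribed on Illumina sequencing-chip clusters by stalled E. coli RNA polymerase and titrated with SNAP-549-labelled MS2 coat protein from 0.7 or 1.5 nM, doubling to 3 µM, in 100 mM Tris-HCl pH 7.5, 80 mM KCl, 4 mM MgCl2, BSA, DTT, yeast tRNA and Tween-20. Each series ran without and then with constant ligand, and green signal was normalised to red-channel RNA signal and control-cluster median Fmax.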

[1] = designed as: OFF switch for flavin mononucleotide, no ligand
[2] = ligand present: flavin mononucleotide, designed as: OFF switch for flavin mononucleotide
[3] = designed as: ON switch for flavin mononucleotide, no ligand
[4] = ligand present: flavin mononucleotide, designed as: ON switch for flavin mononucleotide

Sequence	apparent Kd [1]	apparent Kd [2]	apparent Kd [3]	apparent Kd [4]
CCAGCGUAUGUGAGGAUAUGCUGGUCCUUGGAUCAGCAGAAGGCACAUGAGGAUCACCCAUGUGAUAACGUUGG	0.0595 µM	0.261 µM	–	–
UGAAUGUGAGGAUAUGGUGAGUAGUGCCUGAGCGCUGCUCACCAGAAGGCACAUGAGGAUCACCCAUGUACUUG	0.0669 µM	0.215 µM	–	–
GGGUGGCGUAGAGGAUAUGUGUUACAUGAGGAUCACCCAUGUGCAUAUGAUGUUCGUGUGUGUGCAUAGAAGGCUACGUCGCUA	–	–	0.0283 µM	0.0243 µM
GUAGCAUACCGAGGAUAUUCGUCCGGAUUACGGACAUGAGGAUCACCCAUGUGGCGAAAGCCUUGGGAGAAGGCGGAAUGCUAC	–	–	0.732 µM	0.247 µM
AAUAAUAAUGUCAGGAUAUCUAGAGCUUCGGCUCUAGAGAAGGGACAUGAGGAUCACCCAUGUCACUCAAUAAU	0.0162 µM	0.0272 µM	–	–
UGUCUAUAUGAAGGAUAUCUAAGCAUAAACCGUAGAGAAGGUCAAUAGUACAUGAGGAUCACCCAUGUUAGAAUUGAAGGGUUU	0.0176 µM	0.0232 µM	–	–
CUGUUCCGUGUAGGAUAUGCAUAUUCUCAUUAUGCAGAAGGACAUGAGGAUCACCCAUGUAUGUUAUUAUCAUGUGUUACAUGU	0.0314 µM	0.163 µM	–	–
UUGUACAUAGGAUAUAGUUGUUUGUACAUGAGGAUCACCCAUGUUAUGUAUGUUUUGCUUCUAGAAGGAUGUUGUU	0.0332 µM	0.0244 µM	–	–
AAGAAGUGAGGAUAUGGCCGGGUCCCUGGGUUUGGACCCGGCCAGAAGGCACAUGAGGAUCACCCAUGUAAGAA	0.024 µM	0.0463 µM	–	–
GGCGGAGACGUUAACAUGAGGAUCACCCAUGUCGAAGGAGAUGAGGAUAUCGCAUACGAUGUAUGUGAGAAGGCAUGGUCUGCC	–	–	0.03 µM	0.0106 µM
CAGUACUGAGGAUAUACAUGAGGAUCACCCAUGUGUUCCAGCUAGGAAGCUAGCAAAAGUAGAAGGCAGUACUG	0.0262 µM	0.276 µM	–	–
UUCAUGUGAGGAUAUAGUACUUCUUCUAUUAUUAUUGAGUACUAGAAGGCACAUGAGGAUCACCCAUGUAGUAC	0.058 µM	0.0209 µM	–	–
AAAUAGCGAGGAUAUACAUGAGGAUCACCCAUGUGGACUGAUGUAGCAUGUUUCAGUGGUAGAAGGUGCUCAAA	0.112 µM	0.1 µM	–	–
GGAUCGUAUGUCAGGAUAUACCACUGGAUACAGUGGUAGAAGGGACAUGAGGAUCACCCAUGUUCUAUCGAUCC	0.0159 µM	0.0204 µM	–	–
GGAUAGGACAGAGGAUAUACGCGCUAGAGAUACUAGCAAAAUUUCCUCACAUGAGGAUCACCCAUGUAGAAGGCUGUCCUAUCG	0.0201 µM	0.58 µM	–	–
UAAUUAAUAAGAUCAAUUAAUUAACAUGAGGAUCACCCAUGUGAGGAUAUCAGCUCGAUUAGAGCUGAGAAGGCACAAUAAUUA	0.0432 µM	0.102 µM	–	–
UCUGGUCGAGGAUAUACAAUCGUGCUUCGGCACGUAAGAUCACAUGAGGAUCACCCAUGUAGAAGGUGACCAGA	0.0271 µM	0.131 µM	–	–
UCACGGGACUGAGGAUAUACAUUUAUUAUUUUUGUAGAAGGCAGAAUGUUAGUUUUUUCACUAUACAUGAGGAUCACCCAUGUU	0.0272 µM	0.0199 µM	–	–

Sequence	apparent Kd [1]	apparent Kd [2]	apparent Kd [3]	apparent Kd [4]
GACAAUCUAUCUGAGGAUAUCAUGAAAAAAACAUGAGGAUCACCCAUGUGCAGGAAAACUGCAUAUGAGAAGGCAGAUAGAUUGA	–	–	0.708 µM	0.0287 µM
AGGCCGCUACGCCGGCUUCACGCACAGGAUAUGCAGUUACAUGAGGAUCACCCAUGUGGCCAUGUGCAGAAGGGUGGUUCGUUA	–	–	0.109 µM	0.0245 µM
GGCACACAUGAGGAUCACCCAUGUGAGGAUAUGGUGCGAUCGUCGAAAGACGAUAGCACCAGAAGGCACAUGCC	0.0182 µM	0.0395 µM	–	–
AAGUCGAGCGUGAGGAUAUCGUCCGGACGACCGAACGAGAAGGCACAUGAGGAUCACCCAUGUGAUUCAGCUCA	0.019 µM	0.0706 µM	–	–
UUGGACGUCGUAGGAUAUGUAGGAUAUUCCUACAUGAGGAUCACCCAUGUUGACAUGGAAGAAGGACAGAAGGACAAUGUCCAU	–	–	0.414 µM	0.0075 µM
UUUAUAUAGUAAGGAUAUGUAUUAAUUUUAUAGACAGAAGGUACUGACAUGAGGAUCACCCAUGUUUUAGUGUGGGCAUGUAGU	0.358 µM	0.549 µM	–	–
UACAAUGGAGGAUAUAUGGUCAUACACAUGAGGAUCACCCAUGUCGCGAGUCGUGUAUCCAUAGAAGGCUGUAGUG	0.0137 µM	0.0156 µM	–	–
AUUACAUGAGGAUCACCCAUGUACAGCACGUUUCAAUACAGUGAGGAUAUACGAAAUGUAGGAACGUAGAAGGCACUGGGUGCA	–	–	0.265 µM	0.0681 µM
GGGUACAUCGGAGGAUAUCAUGUAAAUACAUGAGGAUCACCCAUGUCGAUGGAGACAUCGGAGGUUGAGAAGGCCGAUGUACCG	–	–	0.961 µM	0.0185 µM
GUAAUAAAGAUCCAAUUAUACAACAUGAGGAUCACCCAUGUGCAGGAUAUCGUGUGUUUUUUAUUCGAGAAGGGCAAAUUCAUU	0.0519 µM	0.146 µM	–	–
GUACAGCGACAUGAGGAUCACCCAUGUAGCCGCCGAUCGUCGCAGGAUAUGGCAAAGGUUAACAGUCAGAAGGGUGAUGUUCGA	–	–	0.0736 µM	0.0413 µM
AAACUCAUUGUCAGGAUAUGUAUUGAAGGAAUCGGACAGAAGGGACAUGAGGAUCACCCAUGUUACUAAGACCC	0.0259 µM	0.0743 µM	–	–
GCGUAACAUGAGGAUCACCCAUGUACUCGAGAAUUCGAGUGUAGAAGGGUGACCGGUCGUUUGGCACAGGAUAUACACGCUGUG	–	–	0.0315 µM	0.012 µM
AAUAUUUUUUGAGGAUAUUCAUACACUGUAUACGGAGAAGGCAAACAAUCAUGAGGACAUGAGGAUCACCCAUGUUGUGACCAU	–	–	0.0201 µM	0.0128 µM
ACGGUUGGGACAGGAUAUGUAACCGGGAUUCUAGUUUCGUCCGUGACAUGAGGAUCACCCAUGUUACAGAAGGGUUCUAAAUCG	0.189 µM	0.234 µM	–	–
CCCAGAGCGUAAGGAUAUACAUGAGGAUCACCCAUGUCUACAAUAAUAGUACUAUAUGAAGUCGUGUAGAAGGUACGCGCAGGU	0.0412 µM	0.119 µM	–	–
GAGCUAUGAGGAUAUGCAUAUAUGCGGUUUCGUGUGGUACUACAUGAGGAUCACCCAUGUAGAAGGCGUGGCUG	0.0172 µM	0.017 µM	–	–
UAAAUUUUGUAAGGAUAUACACGAGAUUCAAGUGUAGAAGGUACUUACAUGAGGAUCACCCAUGUAUACAUGGAUACUAGAUAU	–	–	0.209 µM	0.103 µM

Source: the EternaBench riboswitch data
